# Published values gathered from unrelated publications.
# Compare with care: the assays were run in different laboratories.
# Target: Dual specificity tyrosine-phosphorylation-regulated kinase 1B (DYRK1B, Homo sapiens, UniProt Q9Y463)
SMILES,observed,action,method,concentration,measurement,result
CCC(=N\O)/C(C)=C/c1ccc(F)cc1,cell-free assay,,competition with immobilised ligand,1 µM,remaining binding,57%
O=C(O)c1ccc2c(c1)nc(NCc1ccccc1)c1ccncc12,enzyme activity,inhibitor,radiometric,1 µM,remaining activity,112%
Cc1sc(C(=O)NC2COC2)cc1-n1cc(NC(=O)Nc2c(F)cccc2Cl)cn1,enzyme activity,inhibitor,,10 µM,remaining activity,105%
CC/C(=N\NC(=O)NCc1cccc(O)c1)c1ccc(O)c(C)c1O,enzyme activity,inhibitor,,0.1 µM,inhibition,-5.1%
Cc1ccc(NC(=O)c2ccc(C)c(C(F)(F)F)c2)cc1C#Cc1nn(C2CCC(O)CC2)c2ncnc(N)c12 (stereo not drawn),cell-free assay,,,10 µM,remaining signal,92%
O=C(O)c1ccc2c(c1)nc(Nc1ccc3ccccc3c1)c1ncncc12,enzyme activity,inhibitor,radiometric,1 µM,remaining activity,41%
Cc1c(C(=O)O)cc(-c2ccc(C3CCNCC3)cc2)c2ccc(-c3ccc(C(F)(F)F)cc3)cc12,cell-free assay,,competition with immobilised ligand,1 µM,remaining binding,74%
O=C(O)c1ccc2c(c1)nc(Nc1cccc(F)c1)c1ncncc12,enzyme activity,inhibitor,radiometric,1 µM,remaining activity,30%
COc1cc2ncnc(Nc3ccc(Oc4ccccc4)c(C)c3C)c2cc1OC,enzyme activity,inhibitor,,1 µM,inhibition,1%
CC(=O)N1CCC(c2ccc(C(=O)NC(=N)N)cc2C(F)(F)F)CC1,cell-free assay,,competition with immobilised ligand,1 µM,remaining binding,45%
Cn1cncc1C1=CN(c2ncnc3[nH]cnc23)CCS1,enzyme activity,inhibitor,radiometric,50 nM,inhibition,22.7%
CN(C)C(=O)Cn1cc(-c2nc([C@@](C)(c3ccc(-c4cnc(N)nc4)cc3)C3CC3)no2)cn1,cell-free assay,,competition with immobilised ligand,1 µM,remaining binding,98%
O=C(O)c1ccc2c(c1)nc(NCc1ccccc1)c1ncncc12,enzyme activity,inhibitor,radiometric,1 µM,remaining activity,124%
O=C(NCCCC1CCCCC1)c1ccc(CNC(=O)c2cnn(-c3ccccc3)c2C(F)(F)F)cc1,cell-free assay,,competition with immobilised ligand,0.1 µM,remaining binding,100%
O=C(CSc1nc2nccnc2c(=O)n1CCc1ccccc1)Nc1nccs1,enzyme activity,inhibitor,,10 µM,inhibition,-3%
